ChEMBL document CHEMBL4689842, “EUbOPEN Chemogenomics Library wave 1” (2021)

Tested on: HEK-293T
Experiment: Multiplex assay against HEK293T;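 as to Population Tubulin-Different-Phenotype (%): share of the cells with healthy nuclei that show this phenotype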
Type: toxicity, cell-based
Settings: human
How it was run: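 Live cells were stained at seeding with Hoechst33342, BioTracker Green Microtubule Cytoskeleton Dye, MitoTracker Red and Annexin V Alexa Fluor 680. Following compound addition, they were imaged on a CQ1 microscope at 37°C and 5% CO2 and gated by CellPathfinder machine learning into Hoechst high-intensity objects or normal cells, with normal cells split into healthy, pyknosed or fragmented nuclei and pyknosed cells into mitotic or apoptotic. Tubulin, mitochondrial-mass and membrane-permeability phenotypes are per cents of healthy-nucleus cells.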

[1] = 12 h, 1 µM, compound concentration 1 uM, replicate 1
[2] = 12 h, 1 µM, compound concentration 1 uM, replicate 2
[3] = 12 h, 10 µM, compound concentration 10 uM, replicate 1
[4] = 12 h, 10 µM, compound concentration 10 uM, replicate 2
[5] = 24 h, 1 µM, compound concentration 1 uM, replicate 1
[6] = 24 h, 1 µM, compound concentration 1 uM, replicate 2
[7] = 24 h, 10 µM, compound concentration 10 uM, replicate 1
[8] = 24 h, 10 µM, compound concentration 10 uM, replicate 2
[9] = 48 h, 1 µM, compound concentration 1 uM, replicate 1
[10] = 48 h, 1 µM, compound concentration 1 uM, replicate 2
[11] = 48 h, 10 µM, compound concentration 10 uM, replicate 1
[12] = 48 h, 10 µM, compound concentration 10 uM, replicate 2

Cl.O=c1c2cccn2c2ccccc2n1CCCN1CCC(c2ccc(Cl)cc2)CC1
Population Apoptotic (%) [1]: 57% | Population Fragmented Nuclei (%) [1]: 7% | Population Healthy Nuclei (%) [1]: 47% | Population Hoechst High Intensity Objects (%) [1]: 10% | Population Membrane Permeable-Phenotype (%) [1]: 0% | Population Mitochondria Different-Phenotype (%) [1]: 95% | Population Mitotic Cells (%) [1]: 42% | Population Normal (%) [1]: 89% | Population Pyknosed Nuclei (%) [1]: 44% | Population Tubulin-Different-Phenotype (%) [1]: 80% | Total Cell Count [1]: 267 | Population Apoptotic (%) [2]: 30% | Population Fragmented Nuclei (%) [2]: 5% | Population Healthy Nuclei (%) [2]: 38% | Population Hoechst High Intensity Objects (%) [2]: 5% | Population Membrane Permeable-Phenotype (%) [2]: 6% | Population Mitochondria Different-Phenotype (%) [2]: 65% | Population Mitotic Cells (%) [2]: 69% | Population Normal (%) [2]: 94% | Population Pyknosed Nuclei (%) [2]: 56% | Population Tubulin-Different-Phenotype (%) [2]: 59% | Total Cell Count [2]: 238 | Population Apoptotic (%) [3]: 86% | Population Fragmented Nuclei (%) [3]: 8% | Population Healthy Nuclei (%) [3]: 34% | Population Hoechst High Intensity Objects (%) [3]: 17% | Population Membrane Permeable-Phenotype (%) [3]: 5% | Population Mitochondria Different-Phenotype (%) [3]: 100% | Population Mitotic Cells (%) [3]: 13% | Population Normal (%) [3]: 82% | Population Pyknosed Nuclei (%) [3]: 57% | Population Tubulin-Different-Phenotype (%) [3]: 94% | Total Cell Count [3]: 297 | Population Apoptotic (%) [4]: 92% | Population Fragmented Nuclei (%) [4]: 7% | Population Healthy Nuclei (%) [4]: 19% | Population Hoechst High Intensity Objects (%) [4]: 9% | Population Mitochondria Different-Phenotype (%) [4]: 91% | Population Mitotic Cells (%) [4]: 7% | Population Normal (%) [4]: 90% | Population Pyknosed Nuclei (%) [4]: 72% | Population Tubulin-Different-Phenotype (%) [4]: 86% | Total Cell Count [4]: 212 | Population Apoptotic (%) [5]: 53% | Population Fragmented Nuclei (%) [5]: 7% | Population Healthy Nuclei (%) [5]: 55% | Population Hoechst High Intensity Objects (%) [5]: 12% | Population Membrane Permeable-Phenotype (%) [5]: 1% | Population Mitochondria Different-Phenotype (%) [5]: 93% | Population Mitotic Cells (%) [5]: 46% | Population Normal (%) [5]: 87% | Population Pyknosed Nuclei (%) [5]: 37% | Population Tubulin-Different-Phenotype (%) [5]: 73% | Total Cell Count [5]: 278 | Population Apoptotic (%) [6]: 38% | Population Fragmented Nuclei (%) [6]: 5% | Population Healthy Nuclei (%) [6]: 56% | Population Hoechst High Intensity Objects (%) [6]: 4% | Population Membrane Permeable-Phenotype (%) [6]: 4% | Population Mitochondria Different-Phenotype (%) [6]: 75% | Population Mitotic Cells (%) [6]: 61% | Population Normal (%) [6]: 95% | Population Pyknosed Nuclei (%) [6]: 38% | Population Tubulin-Different-Phenotype (%) [6]: 65% | Total Cell Count [6]: 296 | Population Apoptotic (%) [7]: 84% | Population Fragmented Nuclei (%) [7]: 13% | Population Healthy Nuclei (%) [7]: 36% | Population Hoechst High Intensity Objects (%) [7]: 27% | Population Membrane Permeable-Phenotype (%) [7]: 6% | Population Mitochondria Different-Phenotype (%) [7]: 100% | Population Mitotic Cells (%) [7]: 15% | Population Normal (%) [7]: 72% | Population Pyknosed Nuclei (%) [7]: 50% | Population Tubulin-Different-Phenotype (%) [7]: 88% | Total Cell Count [7]: 286 | Population Apoptotic (%) [8]: 98% | Population Fragmented Nuclei (%) [8]: 7% | Population Healthy Nuclei (%) [8]: 34% | Population Hoechst High Intensity Objects (%) [8]: 16% | Population Membrane Permeable-Phenotype (%) [8]: 3% | Population Mitochondria Different-Phenotype (%) [8]: 96% | Population Mitotic Cells (%) [8]: 1% | Population Normal (%) [8]: 83% | Population Pyknosed Nuclei (%) [8]: 58% | Population Tubulin-Different-Phenotype (%) [8]: 67% | Total Cell Count [8]: 206 | Population Apoptotic (%) [9]: 43% | Population Healthy Nuclei (%) [9]: 77% | Population Hoechst High Intensity Objects (%) [9]: 7% | Population Membrane Permeable-Phenotype (%) [9]: 2% | Population Mitochondria Different-Phenotype (%) [9]: 63% | Population Mitotic Cells (%) [9]: 56% | Population Normal (%) [9]: 92% | Population Pyknosed Nuclei (%) [9]: 15% | Population Tubulin-Different-Phenotype (%) [9]: 59% | Total Cell Count [9]: 453 | Population Apoptotic (%) [10]: 31% | Population Fragmented Nuclei (%) [10]: 7% | Population Healthy Nuclei (%) [10]: 70% | Population Hoechst High Intensity Objects (%) [10]: 5% | Population Membrane Permeable-Phenotype (%) [10]: 3% | Population Mitochondria Different-Phenotype (%) [10]: 32% | Population Mitotic Cells (%) [10]: 68% | Population Normal (%) [10]: 94% | Population Pyknosed Nuclei (%) [10]: 22% | Population Tubulin-Different-Phenotype (%) [10]: 54% | Total Cell Count [10]: 461 | Population Apoptotic (%) [11]: 82% | Population Fragmented Nuclei (%) [11]: 15% | Population Healthy Nuclei (%) [11]: 35% | Population Hoechst High Intensity Objects (%) [11]: 38% | Population Membrane Permeable-Phenotype (%) [11]: 2% | Population Mitochondria Different-Phenotype (%) [11]: 97% | Population Mitotic Cells (%) [11]: 17% | Population Normal (%) [11]: 61% | Population Pyknosed Nuclei (%) [11]: 48% | Population Tubulin-Different-Phenotype (%) [11]: 79% | Total Cell Count [11]: 311 | Population Apoptotic (%) [12]: 98% | Population Fragmented Nuclei (%) [12]: 13% | Population Healthy Nuclei (%) [12]: 42% | Population Hoechst High Intensity Objects (%) [12]: 30% | Population Membrane Permeable-Phenotype (%) [12]: 3% | Population Mitochondria Different-Phenotype (%) [12]: 98% | Population Mitotic Cells (%) [12]: 1% | Population Normal (%) [12]: 69% | Population Pyknosed Nuclei (%) [12]: 43% | Population Tubulin-Different-Phenotype (%) [12]: 64% | Total Cell Count [12]: 191
